Several values for one entry are separate records, joined by “and”; a condition that tells them apart may be missing. Identical values can stand only once. One block for each compound: values may come before it.
Tests used:
human plasma [1] = assay: Prothrombin time; settings: citrated human plasma
Outline: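 One-stage recalcification PT on a fibrometer. Test compound was made up in citrated pooled normal human plasma and held 30 s at 37 °C. Clotting was then started with prewarmed reconstituted thromboplastin-D. Clotting time was plotted against concentration and fitted to a quadratic trend line, from which the concentration doubling clotting time was taken.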

human plasma [2] = assay: Activated partial thromboplastin time; settings: for concentration required for a 2-fold increase in APTT: citrated human plasma
human factor XIa = human factor XIa (Homo sapiens, UniProt P03951); assay: Direct inhibition of FXIa, chromogenic substrate; type: biochemical
factor IXa = factor IXa (Homo sapiens, UniProt P00740); assay: Chromogenic substrate hydrolysis assay, factor IXa; type: biochemical
Outline: (§1)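 Chromogenic substrate hydrolysis with human plasma enzymes, substrate level set from its KM. Enzyme and substrate in well: thrombin 6 nM with Spectrozyme TH 50 µM; factor Xa 1.09 nM with Spectrozyme FXa 125 µM; factor XIIa 5 nM with Spectrozyme FXIIa 125 µM; factor IXa 89 nM with Spectrozyme FIXa 850 µM. Residual activity read spectrophotometrically at six or more serial test compound dilutions, then dose–response fitted.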

factor XIIa = biological target: T1, factor XIIa (Homo sapiens, UniProt P00748); assay: Chromogenic substrate hydrolysis assay, factor XIIa; type: biochemical
T1 sequence (P00748 373-615 limits assumed): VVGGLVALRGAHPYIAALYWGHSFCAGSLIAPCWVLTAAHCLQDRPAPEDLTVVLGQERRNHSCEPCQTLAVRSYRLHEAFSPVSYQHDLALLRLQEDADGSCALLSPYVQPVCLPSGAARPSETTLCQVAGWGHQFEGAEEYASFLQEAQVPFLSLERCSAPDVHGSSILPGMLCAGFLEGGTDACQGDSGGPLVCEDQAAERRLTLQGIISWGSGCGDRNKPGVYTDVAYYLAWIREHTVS
T1 sequence (P00748 20-372 partner limits assumed): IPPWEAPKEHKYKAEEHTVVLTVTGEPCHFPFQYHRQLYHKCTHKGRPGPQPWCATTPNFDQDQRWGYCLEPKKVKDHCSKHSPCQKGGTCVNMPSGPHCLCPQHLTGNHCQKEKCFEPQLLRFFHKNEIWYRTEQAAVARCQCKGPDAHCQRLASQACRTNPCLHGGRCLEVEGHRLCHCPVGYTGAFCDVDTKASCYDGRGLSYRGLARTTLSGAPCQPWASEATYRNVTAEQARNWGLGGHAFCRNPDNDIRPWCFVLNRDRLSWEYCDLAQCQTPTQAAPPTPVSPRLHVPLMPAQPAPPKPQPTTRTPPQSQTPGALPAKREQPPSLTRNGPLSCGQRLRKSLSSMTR
Outline: as §1

thrombin = thrombin (Homo sapiens, UniProt P00734); assay: Chromogenic substrate hydrolysis assay, thrombin; type: biochemical
Outline: as §1

factor VIIa = factor VIIa (Homo sapiens, UniProt P08709); assay: Chromogenic substrate hydrolysis assay, factor VIIa; type: biochemical; settings: NI = no inhibition observed up to 3.7 mg/mL
Outline: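 Plasma-derived human factor VIIa (8 nM) with 40 nM recombinant tissue factor and Spectrozyme factor VIIa substrate (1000 µM, in well; level chosen from KM). Residual activity was read spectrophotometrically across six or more serially diluted test compound concentrations to build an inhibition profile for IC50.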

bovine trypsin = biological target: T2, bovine trypsin (Bos taurus, UniProt P00760); assay: Chromogenic substrate hydrolysis assay, trypsin; type: biochemical; settings: NI = no inhibition observed up to 1.8 mg/mL
T2 sequence (P00760 24-246): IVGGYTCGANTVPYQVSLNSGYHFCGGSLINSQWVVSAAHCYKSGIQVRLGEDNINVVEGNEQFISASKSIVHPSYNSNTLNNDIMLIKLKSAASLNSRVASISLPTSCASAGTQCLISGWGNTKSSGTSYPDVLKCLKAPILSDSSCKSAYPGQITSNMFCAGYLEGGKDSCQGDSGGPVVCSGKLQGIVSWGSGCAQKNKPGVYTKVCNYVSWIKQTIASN
Outline: (§2)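 Digestive protease counter-screen: bovine trypsin 72.5 ng/mL with S-2222 80 µM, or bovine α-chymotrypsin 500 ng/mL with Spectrozyme CTY 240 µM (in-well levels; substrate chosen from KM). Fractional residual activity was measured spectrophotometrically at six or more serially diluted test compound concentrations, profiled for IC50.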

bovine chymotrypsin = bovine chymotrypsin (Bos taurus, UniProt P00766); assay: Chromogenic substrate hydrolysis assay, chymotrypsin; type: biochemical; settings: NI = no inhibition observed up to 1.8 mg/mL
Outline: as §2

human FXIa [3] = biological target: T3, human FXIa (Homo sapiens, UniProt P03951); assay: Inhibition of FXIa activation of FIX; type: biochemical; settings: 6 at 3 µM, FIX 0.5 µM, after 120 min of incubation
FXIa Wild Type = FXIa Wild Type (Homo sapiens, UniProt P03951); assay: Michaelis-Menten kinetics of S-2366 hydrolysis by wild-type FXIa; type: biochemical
[4] = system: FXIa Catalytic Domain (FXIa-CD); assay: Michaelis-Menten kinetics of S-2366 hydrolysis by FXIa catalytic domain; type: biochemical, human
human FXIa [5] = biological target: T3, human FXIa; assay: Competitive inhibition of FXIa by 6 in the presence of UFH; type: biochemical
human whole blood = assay: Thromboelastography
Outline: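 Thromboelastography at 37 °C: 200 mM CaCl2 stock placed in cup, then sodium-citrated human whole blood containing test compound or water added to recalcify. The cup oscillated through 4°45′ at 0.1 Hz. R, α, maximum amplitude (MA) and shear elastic modulus G were recorded automatically, with G = 5000 × MA/(100 − MA).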

[6] = 6 over the concentration range of 0–280 µg/mL

Chain of human factor XIa (P03951 19-387 limits assumed): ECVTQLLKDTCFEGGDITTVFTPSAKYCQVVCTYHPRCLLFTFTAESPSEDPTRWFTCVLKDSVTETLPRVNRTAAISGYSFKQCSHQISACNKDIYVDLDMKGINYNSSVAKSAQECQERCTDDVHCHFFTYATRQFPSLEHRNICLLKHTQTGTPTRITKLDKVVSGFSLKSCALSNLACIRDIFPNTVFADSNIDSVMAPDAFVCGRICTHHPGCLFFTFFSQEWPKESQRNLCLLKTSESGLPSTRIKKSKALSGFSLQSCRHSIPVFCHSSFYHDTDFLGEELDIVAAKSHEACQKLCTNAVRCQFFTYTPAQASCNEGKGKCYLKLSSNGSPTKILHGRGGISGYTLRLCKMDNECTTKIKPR
Chain of human factor XIa (P03951 388-625 limits assumed): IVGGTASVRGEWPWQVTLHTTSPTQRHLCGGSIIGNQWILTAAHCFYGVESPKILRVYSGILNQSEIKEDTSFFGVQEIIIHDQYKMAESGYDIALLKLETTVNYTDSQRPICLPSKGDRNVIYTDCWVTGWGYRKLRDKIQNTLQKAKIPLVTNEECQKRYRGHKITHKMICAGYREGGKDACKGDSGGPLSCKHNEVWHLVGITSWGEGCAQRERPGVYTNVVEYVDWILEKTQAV
Chain of FXIa Wild Type (P03951 19-387 limits assumed): as the sequence (P03951 19-387 limits assumed) above
Chain of FXIa Wild Type (P03951 388-625 limits assumed): as the sequence (P03951 388-625 limits assumed) above
T3 sequence (P03951 19-387 limits assumed): as the sequence (P03951 19-387 limits assumed) above
T3 sequence (P03951 388-625 limits assumed): as the sequence (P03951 388-625 limits assumed) above
Chain of factor VIIa (P08709 213-466 limits assumed): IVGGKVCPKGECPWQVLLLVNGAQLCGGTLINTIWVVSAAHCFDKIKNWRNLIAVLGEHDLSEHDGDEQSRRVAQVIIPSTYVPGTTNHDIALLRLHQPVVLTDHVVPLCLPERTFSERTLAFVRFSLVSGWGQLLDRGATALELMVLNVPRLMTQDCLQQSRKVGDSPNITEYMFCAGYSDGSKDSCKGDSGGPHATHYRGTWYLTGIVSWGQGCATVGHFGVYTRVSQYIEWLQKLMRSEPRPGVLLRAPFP
Chain of factor VIIa (P08709 61-212 limits assumed): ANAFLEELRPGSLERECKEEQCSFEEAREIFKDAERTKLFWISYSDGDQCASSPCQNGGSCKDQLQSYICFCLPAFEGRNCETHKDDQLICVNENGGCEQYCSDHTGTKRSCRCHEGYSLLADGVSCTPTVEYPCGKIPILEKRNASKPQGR
Chain of factor VIIa (P13726 33-295 partner): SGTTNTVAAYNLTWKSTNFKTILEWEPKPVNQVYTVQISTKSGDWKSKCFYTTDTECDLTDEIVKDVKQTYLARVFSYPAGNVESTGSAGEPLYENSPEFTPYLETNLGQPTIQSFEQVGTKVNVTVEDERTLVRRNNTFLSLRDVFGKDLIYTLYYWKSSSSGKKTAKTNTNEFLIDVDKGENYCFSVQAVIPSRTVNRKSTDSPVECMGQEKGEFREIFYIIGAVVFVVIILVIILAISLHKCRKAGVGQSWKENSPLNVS
Chain of factor IXa (P00740 227-461 limits assumed): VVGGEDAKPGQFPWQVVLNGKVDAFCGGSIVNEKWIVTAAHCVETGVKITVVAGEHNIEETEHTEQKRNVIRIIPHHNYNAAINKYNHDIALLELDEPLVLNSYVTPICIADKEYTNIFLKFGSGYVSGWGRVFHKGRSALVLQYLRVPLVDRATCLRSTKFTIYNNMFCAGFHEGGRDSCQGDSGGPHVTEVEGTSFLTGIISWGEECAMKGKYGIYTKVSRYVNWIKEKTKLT
Chain of factor IXa (P00740 47-191 limits assumed): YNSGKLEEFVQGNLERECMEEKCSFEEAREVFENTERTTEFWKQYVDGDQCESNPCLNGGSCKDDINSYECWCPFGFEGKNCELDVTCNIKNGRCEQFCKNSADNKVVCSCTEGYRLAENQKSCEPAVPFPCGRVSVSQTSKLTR

SMILES: O=C(/C=C/c1ccc(OS(=O)(=O)[O-])c(OS(=O)(=O)[O-])c1)O[C@@H]1C[C@](O)(C(=O)[O-])C[C@@H](OS(=O)(=O)[O-])[C@H]1OS(=O)(=O)[O-].[Na+].[Na+].[Na+].[Na+].[Na+] [Molecule 4, sulfated chlorogenic acid]
concentration required for a 2-fold increase in PT (human plasma [1]): much higher
concentration required for a 2-fold increase in APTT (human plasma [2]): much higher

SMILES: COc1cc([C@H]2Oc3cc([C@H]4Oc5cc(OS(=O)(=O)[O-])cc(O)c5C(=O)[C@@H]4OS(=O)(=O)[O-])ccc3O[C@@H]2COS(=O)(=O)[O-])ccc1OS(=O)(=O)[O-].[Na+].[Na+].[Na+].[Na+] [Molecule 2, sulfated silibinin]
concentration required for a 2-fold increase in PT (human plasma [1]): much higher
concentration required for a 2-fold increase in APTT (human plasma [2]): much higher

IC50 (human factor XIa): 0.612 µM
selectivity for FXIa over other relevant enzymes (human factor XIa): at least 200 fold
HS (Hill slope) (human factor XIa; S-2366 hydrolysis, pH 7.4, 37 °C): 1.3 ± 0.1
HS (factor IXa): 2.2 ± 0.6
HS (factor XIIa): 3.0 ± 1.8
ΔY (thrombin): 83 ± 10
IC50 (factor VIIa): no inhibition
IC50 (bovine trypsin): no inhibition
IC50 (bovine chymotrypsin): no inhibition
formation of FIXaβ (human FXIa [3]): not detectable
VMAX (FXIa Wild Type; [6] 0.005 µg/mL): 93.7 ± 3.2 mAU/min
VMAX (FXIa Wild Type; [6] 0.5 µg/mL): 74.6 ± 2.6 mAU/min
VMAX (FXIa Wild Type; [6] 2.5 µg/mL): 56.9 ± 1.5 mAU/min
VMAX (FXIa Wild Type; [6] 5.0 µg/mL): 32.3 ± 2.1 mAU/min
VMAX (FXIa Wild Type; [6] 50.0 µg/mL): 17.2 mAU/min and 17.2 ± 1.2 mAU/min
IC50 (human FXIa [5]): 16 µM
HS (human FXIa [5]; UFH 0 µM): 1.3 ± 0.1
HS (human FXIa [5]; UFH 0.13 µM): 1.4 ± 0.2
HS (human FXIa [5]; UFH 3.33 µM): 1.7 ± 0.2
HS (human FXIa [5]; UFH 33.3 µM): 4.0 ± 0.9
SMILES: O=C(OC[C@H]1O[C@@H](OC(=O)c2cc(OS(=O)(=O)[O-])c(O)c(OS(=O)(=O)[O-])c2)[C@H](OC(=O)c2cc(OS(=O)(=O)[O-])c(O)c(OS(=O)(=O)[O-])c2)[C@@H](OC(=O)c2cc(OS(=O)(=O)[O-])c(O)c(OS(=O)(=O)[O-])c2)[C@@H]1OC(=O)c1cc(OS(=O)(=O)[O-])c(O)c(OS(=O)(=O)[O-])c1)c1cc(OS(=O)(=O)[O-])c(O)c(OS(=O)(=O)[O-])c1.[Na+].[Na+].[Na+].[Na+].[Na+].[Na+].[Na+].[Na+].[Na+].[Na+] [Molecule 6, sulfated pentagalloylglucoside]
retention of inhibitory potency with the catalytic domain of FXIa [4]: ~ 100%
decrease of VMAX ([4]; 6 from 0 to 5.0 µg/mL): ~5 fold
VMAX ([4]; [6] 0.5 µg/mL): 53.9 ± 1.4 mAU/min
concentration required for a 2-fold increase in PT (human plasma [1]): 298 µg/mL
less effective than enoxaparin at molar levels (human plasma [2]; molar basis): 36 fold
G (shear elastic modulus strength) (human whole blood; 6 at 20 µg/mL): 8.2 × 10^3 kDynes/cm^3
G (shear elastic modulus strength) (human whole blood; 6 at 135 µg/mL): 5.0 × 10^3 kDynes/cm^3
G (shear elastic modulus strength) (human whole blood; 6 at 190 µg/mL): 3.8 × 10^3 kDynes/cm^3
G (shear elastic modulus strength) (human whole blood; 6 at 280 µg/mL): 0.9 × 10^3 kDynes/cm^3
reduction of G (human whole blood; [6]): ~8 fold
reduction of MA (human whole blood; [6]): ~ 4 fold

inhibition of FXIa proteolytic activity (human factor XIa; highest concentration tested (300 µM)): completely inactive
SMILES: O=C(OC[C@H]1O[C@@H](OC(=O)c2cc(O)c(O)c(O)c2)[C@H](OC(=O)c2cc(O)c(O)c(O)c2)[C@@H](OC(=O)c2cc(O)c(O)c(O)c2)[C@@H]1OC(=O)c1cc(O)c(O)c(O)c1)c1cc(O)c(O)c(O)c1 [Molecule 5, pentagalloyl glucopyranoside, reference compound]

From paper PMC3574227 (Journal of medicinal chemistry, 2013)
